Screening data (PubChem BioAssay)
Sampled rows, rich in hits. Any-hit rate of the full collection: about 1.3%.
HIV Rev-RRE inh: HIV-1 Rev-RRE binding inhibitors, primary screen, biochemical, FRET, protein-RNA interaction | P05866 | Rev peptide-RRE RNA binding | inhibition, % at 8 µM | 97,000 compounds, 0.79% hits;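 active = inhibition above the screen-wide mean plus 3 SD, cut at about 35% in these data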;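 note: 0% = median DMSO wells and 100% = median Neomycin B control wells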
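Assay system: labelled RRE RNA duplex and labelled Rev peptide / Medium: HEPES pH 7.5 salt buffer with EDTA / Reagent: labelled Rev peptide / Schedule: 5 + 15 min at 25 °C / Signal: FRET, excitation 480 nm, emission 540 nm donor and 671 nm acceptor / Benchmarks: DMSO and neomycin B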
PTPN22 inh 2: PTPN22 phosphatase inhibitors, primary screen, biochemical, DiFMUP fluorescence, 2 µM; Tyrosine-protein phosphatase non-receptor type 22 (Homo sapiens), Q9Y2R2; recombinant LYP catalytic domain; inhibition, % at 2 µM; 96,000 compounds, 0.21% hits;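 active = inhibition at 2 µM at or above a set limit, the screen mean plus 3 SD, cut at about 24% in these data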;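 note: 0% = DMSO with enzyme and 100% = enzyme fully blocked by orthovanadate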
Target sequence (Q9Y2R2 whole entry, looked up, the tested form may be a part): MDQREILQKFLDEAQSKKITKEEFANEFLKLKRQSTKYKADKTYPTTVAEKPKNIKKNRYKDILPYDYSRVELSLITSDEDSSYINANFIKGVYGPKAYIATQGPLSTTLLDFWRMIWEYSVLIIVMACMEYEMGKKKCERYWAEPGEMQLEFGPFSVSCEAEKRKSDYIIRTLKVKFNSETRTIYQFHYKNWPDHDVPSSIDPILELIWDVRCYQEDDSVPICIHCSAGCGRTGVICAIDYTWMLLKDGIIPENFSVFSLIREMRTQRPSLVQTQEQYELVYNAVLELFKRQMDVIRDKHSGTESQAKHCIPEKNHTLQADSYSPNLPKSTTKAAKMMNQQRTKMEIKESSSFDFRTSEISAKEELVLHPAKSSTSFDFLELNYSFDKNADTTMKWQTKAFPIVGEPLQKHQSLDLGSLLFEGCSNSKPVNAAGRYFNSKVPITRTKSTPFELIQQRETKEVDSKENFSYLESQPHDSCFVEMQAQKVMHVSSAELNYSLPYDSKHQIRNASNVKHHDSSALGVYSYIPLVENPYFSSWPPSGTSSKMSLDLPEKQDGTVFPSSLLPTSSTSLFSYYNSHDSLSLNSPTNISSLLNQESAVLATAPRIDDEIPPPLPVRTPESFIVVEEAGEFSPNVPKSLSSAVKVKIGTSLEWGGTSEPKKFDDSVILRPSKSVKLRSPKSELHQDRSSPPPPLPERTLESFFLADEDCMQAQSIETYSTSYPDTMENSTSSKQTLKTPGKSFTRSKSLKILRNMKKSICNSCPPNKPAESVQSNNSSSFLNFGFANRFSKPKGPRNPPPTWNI
PTPN22 act: LYP phosphatase activators, primary screen, biochemical, DiFMUP fluorescence, 2 µM; Tyrosine-protein phosphatase non-receptor type 22 (Homo sapiens), Q9Y2R2; recombinant LYP; 0 = plate median, 100 = signal doubled; activation, % at 2 µM; 96,000 compounds, 0.11% hits; AID 697, 2007;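 active = activation at 2 µM above a set limit, the mean plus 5 SD, cut at about 37% in these data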
EphB4 antag: EphB4-ephrin-B2 interaction antagonists, primary screen, biochemical, TNYL-RAW peptide probe, fluorescence polarization; Ephrin type-B receptor 4 (Homo sapiens), P54760; 97,000 compounds, 0.15% hits; inhibition, % at 7 µM; EphB4 LBD / TNYL-RAW-Alexa532 peptide;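 active = inhibition above the screen-wide mean inhibition plus 3 SD, cut at about 15% in these data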;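 note: 0% = DMSO wells and 100% = excess unlabeled TNYL-RAW peptide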
Numbers without * were called inactive; [ ] = remark or other dose.

SMILES | HIV Rev-RRE inh | PTPN22 inh 2 | PTPN22 act | EphB4 antag
CCn1c(C)c(C(C)=O)c(N2CCN(c3ccccn3)CC2)nc1=S | -0.3 | 4.9 | -4.5 | -4.5
Cn1c(-c2ccc(C=O)s2)nc2c3ccccc3c3ccccc3c21 | 80.6* | 17.7 | -16.3 | 6.6
Cc1cc(-c2csc(N)n2)c(C)n1CCc1ccccc1 | 20.4 | 9.3 | -11.4 | -1.3
Cc1cc(C)cc(-n2c3nc4ccccc4nc3c3c(=O)n(Cc4ccco4)cnc32)c1 | 1.5 | 38.0* | -35.8 | 1.8
Nc1c(C(=O)C2CC2)sc2nc(-c3ccccc3)cc(C(F)(F)F)c12 | 111.6*[fluorescence artefact?] | 11.6 | -11.2 | 2.1
COC(=O)/C(C(C)=O)=C(\C=C\N(C)C)N(C)C | 2.5 | 4.1 | -3.6 | -8.4
O=c1c2ccccc2nc(-c2ccoc2)n1CCc1ccccc1 | 10.8 | 7.8 | -9.4 | 16.0*
COc1cc(OC)c(OC)cc1/C=N/NC(=S)NCC1CCCO1 (configuration not stated) | -3.1 | 0.9 | -2.3 | 0.3
Cc1c(-n2cc(C(=O)c3ccccc3O)cc(C#N)c2=O)c(=O)n(-c2ccccc2)n1C | 57.2* | 5.8 | -8.0 | -2.3
COc1cccc(OC)c1-c1nn2c(-c3cc(-c4ccccc4)n[nH]3)nnc2s1 | -268.5 | 37.5* | -38.7 | 62.5*
CCCCS(=O)(=O)NC1=NCN(Cc2ccco2)CN1 | -0.3 | -1.0 | 0.3 | -3.2
CCOC(=O)C1=C(O)/C(=C/c2ccc(C)o2)SC1=NC(=O)c1ccccc1C | 68.5* | 9.0 | -9.4 | 4.1
Cc1ccc(C)c(NC(=O)CCC(=O)OC(C(=O)c2ccccc2)c2ccccc2)c1 (configuration not stated) | 3.7 | 2.5 | 2.8 | 2.0
Cc1ccc2nc(NC(=O)c3cccc(-c4cc5ccccc5oc4=O)c3)sc2c1 | 3.1 | 26.3* | -22.4 | -8.1
Clc1ccc(CON/C=N/c2ncnc3sccc23)c(Cl)c1 | 10.6 | 8.3 | -2.4 | -4.9
Cc1cccc2cc(CN(CC3CCCO3)C(c3nnnn3Cc3ccco3)C(C)C)c(=O)[nH]c12 (configuration not stated) | 3.3 | -21.7 | 19.6 | 1.4
O=C1c2cccc3c(O)ccc(c23)C(=O)N1Cc1ccccc1 | 130.5*[fluorescence artefact?] | -5.8 | 4.1 | 9.8
O=c1c2ccccc2nc(-c2ccco2)n1Cc1ccccc1 | 6.4 | -2.6 | 1.8 | 3.9
CCOC(=O)CC(=O)CSc1nc(-c2cccnc2)ccc1C#N | 88.1*[fluorescence artefact?] | 3.1 | -5.9 | 3.8
CCN1CCN(c2nc3ccccc3nc2C(C#N)S(=O)(=O)c2ccc(C)cc2)CC1 (configuration not stated) | 2.2 | -1.2 | 0.0 | -6.7
Cc1c(Cl)cccc1NC(=O)c1cccc(OC(F)F)c1 | 3.9 | -25.8 | 20.6 | 2.1
Cc1ccc2nc(N3CCN(S(=O)(=O)c4ccc5c(c4)OCCO5)CC3)c(C#N)cc2c1 | 9.2 | 16.1 | -12.5 | -4.0
COc1ccccc1NS(=O)(=O)c1cc([N+](=O)[O-])ccc1N/N=C/c1c[nH]c2ccccc12 | 63.9*[fluorescence artefact?] | 5.7 | -4.0 | 0.5
COc1cc(C)ccc1OCCCON1C(=O)CCC1=O | 2.1 | -9.5 | 6.8 | 2.6
Cc1cccc(CN2C(=O)N/C(=C/c3cc(C)n(-c4cc(C)ccn4)c3C)C2=O)c1 | 8.8 | 11.6 | -8.9 | 2.6
SMILES | HIV Rev-RRE inh | PTPN22 inh 2 | PTPN22 act | EphB4 antag
COCCNC(=O)CN(C(=O)Cn1nnc2ccccc21)c1ccc(F)c(Cl)c1 | -1.0 | -1.4 | 5.7 | -2.6
CN(C)C=Nc1c(Br)cc(Br)c2nonc12 | 68.3*[fluorescence artefact?] | 2.4 | -4.1 | -3.0
O=C1C2C3C=CC(C2C(=O)N1CCCO)C1C2C(=O)N(CCCO)C(=O)C2C31 (configuration not stated) | 2.2 | -19.4 | 17.8 | -5.1
Cc1ccc(S(=O)(=O)C(C#N)c2nc3ccccc3nc2N2CCCC2)cc1 (configuration not stated) | 77.4* | 4.2 | -5.6 | 4.8
Cc1ccc(-c2cc(-c3ccccc3)c3c(N)c(S(C)(=O)=O)sc3n2)cc1 | 9.8 | 11.1 | -8.9 | -2.7
CCOC(=O)c1cn(-c2nc(-c3ccc(Cl)c(Cl)c3)cs2)c2c(F)c(N3CCOCC3)c(F)cc2c1=O | 4.3 | 28.2* | -24.7 | -9.2
O=C(CC1c2ccccc2Oc2ccccc21)N1CCN(c2ccccn2)CC1 | 5.1 | 1.7 | -2.4 | -3.5
COc1ccc(C2C(C#N)=C(N)N(c3sc4c(c3C#N)CCCC4)C3=C2C(=O)CC(C)(C)C3)cc1 (configuration not stated) | 8.5 | 0.8 | -2.2 | 12.2
